# Bioassay records from PubChem.
# This excerpt belongs to a sample that is enriched for hits.
# INS promoter act: TRM-6 insulin promoter activation. TRM-6 cells (human fetal islet line), insulin promoter eGFP reporter, imaging; plate-scaled: unstimulated 0, stimulated control 100. activation, % at 2 µM. actives 0.81% (n = 130,000);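 active = activation at 2 µM above a set limit, confirmed on inspection of the cell images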;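 also: share of cells whose green reporter signal exceeds an intensity cutoff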
#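 Material: TRM-6 insulin promoter–eGFP reporter cells. Buffer or medium: Low-glucose (5.5 mM) medium with tamoxifen. Probe or stimulus: tamoxifen at 0.75 µM added at seeding for reporter induction. Times: tamoxifen pre-incubation 15 h overnight, then compound exposure 48 h at 37 °C. Detection: high-content imaging of fixed cells with Hoechst nuclear stain.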
# Numbers without * were called inactive.
SMILES,INS promoter act
COc1ccc(NC(=O)c2ccc(COc3ccccc3)o2)cc1,-5.4
CC1(C)CC(=O)C2=C(C1)N(c1ccccc1)C(=O)CC2c1ccc(O)cc1 (configuration not stated),7.1
COc1cc(-c2nc(Cc3c(F)cccc3Cl)no2)cc(OC)c1OC,-70.0
COc1ccc(NS(=O)(=O)c2ccc3oc(SC4CCOC4=O)nc3c2)cc1 (configuration not stated),-3.8
Clc1ccc(OCc2nnc(-c3ccccc3Br)o2)c(Cl)c1,120.0*
C=C(C)c1cccc(C(C)(C)NC(=O)Nc2ncccn2)c1,-2.9
Cc1cc(NC(=O)c2cc3n(n2)C(C(F)(F)F)CC(c2ccco2)N3)n(-c2ccccc2)n1 (configuration not stated),229.7
Cc1ccc2nc(SCC(=O)NNC(=O)c3ccccc3)[nH]c2c1,0.0
COc1cc(N2CN=c3s/c(=C\c4ccccn4)c(=O)n3C2)cc(OC)c1OC,3.8
CC1C2=C(CC(C)(C)CC2=O)NC2=C1C(=O)CC(C)(C)C2,-4.8
O=C(NC1CCCc2ccccc21)C1CCN(c2nnc(-n3cccc3)s2)CC1 (configuration not stated),185.7*
C=CCn1c(=O)c2ccccc2n2c(SCC(N)=O)nnc12,9.3
COc1ccc(N2C(=O)N(Cc3ccccc3F)c3ccccc3S2(=O)=O)cc1,136.4
CC(=O)Nc1ccc(NC(=O)Cn2cnc3c(cnn3C(C)(C)C)c2=O)cc1,431.3*
O=C(CSc1nc2ccccc2c(=O)n1Cc1ccc(Cl)cc1)NCc1cccs1,-7.1
COc1ccc2[nH]c(=O)c(CN(Cc3nnnn3Cc3ccc(F)cc3)CC3CCCO3)cc2c1 (configuration not stated),117.6
O=C1CSc2ccc(C(=O)Nc3cccc(S(=O)(=O)Nc4ccc(Br)cc4)c3)cc2N1,0.0
O=C(Cn1cccc1C(=O)c1ccccc1)NCc1ccc(Cl)cc1,6.7
CCCCNC(=O)[C@H](Cc1c[nH]c2ccccc12)NC(=O)c1ccccc1Cl,109.1
CS(=O)(=O)N(CC(=O)NCCSc1ccccn1)c1cccc2ccccc12,-3.4
Cc1ccc(C(=O)COC(=O)CNC(=O)C(c2ccccc2)c2ccccc2)cc1[N+](=O)[O-],6.7
CN(/C=C1/C(=O)CNC1=O)CCO,5.6
N#CC1=C(N)SC(N)=C(C#N)C1c1cccc(O)c1,0.0
COCCCNC(=O)C(=O)NC1CCCCC1C (configuration not stated),5.3
CC(=O)NC(CCS(C)(=O)=O)C(=O)Nc1nc(C)cs1 (configuration not stated),750.0*
SMILES,INS promoter act
O=C1/C(=C\c2ccco2)SC(=S)N1Cc1ccccc1,150.0*
CN(C)c1ccc(NC(=O)CC2NCCNC2=O)cc1 (configuration not stated),487.5*
CC(C)(CO)NC(=O)C(c1ccccc1)c1ccccc1,406.3*
CCOc1ccc(NC(=O)CCn2cccc2)cc1,-72.7
O=C1/C(=C/c2ccco2)CCc2ccccc21,0.0
CCCCNC(C(=O)Nc1ccc([N+](=O)[O-])cc1Br)c1ccccc1 (configuration not stated),-100.0
Clc1ccc(COc2ccccc2-c2ccnc3ncnn23)cc1,9.1
NS(=O)(=O)c1ccc(CCNC(=O)COC(=O)/C=C/c2ccccc2Cl)cc1,9.1
CCOc1ccccc1N1CCN(CC(=O)N(CC(C)C)c2c(N)n(CC(C)C)c(=O)[nH]c2=O)CC1,9.5
CCn1c(SCc2nc3ccccc3[nH]2)nnc1-c1cccs1,-5.9
C#CCSc1nc2ccccc2n1C(=O)c1ccc(S(=O)(=O)N2CCCCC2)cc1,-76.0
CC(NC(=O)c1ccccc1)C(=O)OCC(=O)N1c2ccccc2Sc2ccccc21 (configuration not stated),7.4
Cc1ccc(S(=O)(=O)Nc2cc(C(C)C)c(O)cc2C)cc1,2.3
CCCCOc1ccc(CC2CCC(=O)NC2=O)cc1 (configuration not stated),-7.1
Cc1ccc(CS(=O)(=O)CCC(=O)NCc2cccs2)cc1,3.1
O=C(N=C1N=C2C=CC=CN2Cc2ccccc21)c1ccc(S(=O)(=O)N2CCOCC2)cc1,-5.6
O=C1CC(C(=O)O)S/C(=N\NC(=O)c2ccc(F)cc2)N1 (configuration not stated),0.0
CC(=O)N[C@@H]1c2c(ccc3ccccc23)OC[C@@H]1COC(C)=O,-7.1
Cn1c(SCC(=O)NCc2ccco2)nnc1-c1ccc(S(=O)(=O)N2CCOCC2)cc1,-6.1
O=C(COC(=O)c1ccccn1)NC1CCCCC1,-2.9
COc1ccc(NS(=O)(=O)c2ccc(OCC(=O)N3CCOCC3)cc2)cc1,0.0
COCCN1CCN(c2cc(-c3ccccc3)nc3cc(-c4cccc(F)c4)nn23)CC1,-6.7
Cc1cc(C)nc(N2CCN(C(=O)c3ccc(S(=O)(=O)N4CCCCCC4)cc3)CC2)n1,5.6
Cc1cc(C)n(-c2cc(=O)n(C)c(=O)n2C)n1,-3.2
CCn1c(CC(=O)Nc2ccc(C)c(Cl)c2)nnc1SCC(=O)Nc1nc(C)cs1,450.0*
SMILES,INS promoter act
NC(=O)CSc1nnc(COc2ccccc2)n1CCc1ccccc1,-5.6
Cc1c(Cl)c(-c2n[nH]c(=S)n2Cc2ccco2)nn1C,8.5
O=C(Nc1ccc(Cl)cn1)c1ccc(COCC(F)(F)C(F)F)o1,0.0
O=C(Nc1ccc(Br)cc1)c1ccco1,557.1*
CN(C)c1ccc(C(CC(=O)O)NC(=O)c2ccc(Cl)cc2)cc1 (configuration not stated),-9.1
O=C(N/N=C/c1ccc([N+](=O)[O-])o1)C1CC1,-5.6
Fc1ccccc1COc1ccc(/C=N/NC(=S)NCc2ccccc2)cc1,6.7
Cc1ccc(/C=C(\C#N)c2nc3ccccc3[nH]2)s1,-96.2
CCC(=O)Oc1c(-c2ccccc2)c2nc3ccccc3nc2c2ccccc12,376.2
COc1ccc(CCn2c(C)nc3c(c(=O)c4ccccc4n3C)c2=O)cc1,-3.2
CC(Sc1nc(-c2ccc(F)cc2)cs1)C(=O)Nc1ccc(Cl)cn1 (configuration not stated),3.7
COc1ccc(NC(=S)NCCSc2ccc(Cl)cc2)c(OC)c1,-8.7
COc1ccc(-c2cc(C(F)F)n3ncc(C(=O)N4CCc5ccccc5C4)c3n2)cc1,392.9*
COc1ccc(S(=O)(=O)N[C@@H](Cc2ccc(Cl)cc2)C(=O)N2CC[C@@]3(O)CCCC[C@H]3C2)cc1,7.9
OC(CSc1ccc(F)cc1)CN1CCN(c2ccccc2)CC1 (configuration not stated),117.6*
CC(C)(C)NC(=O)/C=C/c1ccc(C(F)(F)F)cc1,322.2*
COc1cccc(S(=O)(=O)Nc2cccc(C(=O)N3CCOCC3)c2)c1,465.7*
C=CCn1c(SCCOc2ccc(OC)cc2)nnc1C(C)NC(=O)c1ccc(OC)cc1 (configuration not stated),9.7
CCN(Cc1ccccc1)C(=O)C1CCN(CC2CC=CCC2)CC1 (configuration not stated),8.3
Clc1ccc(CNCCC2=CCCCC2)cc1,0.0
O=C(N1CCOCC1)C1(c2ccccc2)CCCCC1,0.0
Clc1ccc(OCc2nnc(SCc3nc4ccccc4[nH]3)n2Cc2ccco2)cc1,128.6*
Cc1ccc(CSCCNC(=O)c2ccc(Cl)c(S(=O)(=O)N3CCOCC3)c2)cc1,141.7
O=C(Nc1ccc2c(c1)CCC2)C1CCN(c2ncccn2)CC1,-9.4
